For one data set, the system named is MCF-7. Briefly: MTT antiproliferative. The data set is classed as cell-based. Particulars: Homo sapiens, MCF7, read-out: Cytotoxicity (IC50 μM) MCF-7.
The nature of another data set: MTT antiproliferative. The data set is classed as cell-based. Particulars: human, MCF-10A cells (normal breast cell line).
The nature of data set [1]: DPPH radical scavenging activity assay. Particulars: 30 min, room temperature, ethanol. Summed up:
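Test compound in absolute ethanol (2–100 μg mL−1; 40 μg mL−1 for screening), 1 mL mixed with 2 mL of freshly prepared DPPH (20 μg mL−1 in absolute ethanol). Incubated 30 min at room temperature in the dark, then absorbance read at 517 nm against an absolute ethanol blank. Ascorbic acid as positive control. % scavenging from blank versus sample absorbance; IC50 by nonlinear regression.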
(In general: Loss of DPPH colour is used to gauge radical scavenging.)

For data set [2] the following is noted: cited from earlier work; for IC50, inhibition of oxidation of DPPH: from P. latifolia leaves.
A further data set deals with MDA-MB-231 cells. Briefly: Wound-healing scratch. The data set is classed as cell-based, human. Particulars: MDA-MB-231, 10 μM, HGF-induced, 24 h. An outline of the steps:
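MDA-MB-231 cells grown overnight to confluent monolayers, scratched with a pipette tip, washed twice with PBS, then fresh RPMI. Test compound (10 μM, from 10 mM DMSO stock; DMSO ≤0.1%) added in serum-free defined medium with […] HGF, in triplicate, for 24 h. Cells fixed and Giemsa-stained; wound width imaged at 0 and 24 h. % migration calculated relative to DMSO control.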

Values after ≈ are worked out from the molar mass of the structure shown.

Broadly, the IC50 is the concentration at which inhibition is half-maximal. Take `C[C@@H]1O[C@@H](O[C@@H]2[C@@H](O)[C@H](OCCc3ccc(O)c(O)c3)O[C@H](CO)[C@H]2OC(=O)/C=C/c2ccc(O)c(O)c2)[C@H](O)[C@H](O)[C@H]1O` [Compound 5, verbascoside]: in the data set on MCF-7, the IC50 stood at 10.5 ± 0.52 µM. This compound also registered an IC50 at 48 h in “MTT antiproliferative” of 13.9 ± 0.69 µM. In addition, the “IC50, DPPH radical scavenging” value in data set [1] came to 17.50 ± 1.3 µg/mL (≈ 28 µM).

On to `O=C1O[C@H]([C@@H](O)CO)C(O)=C1O` [L-ascorbic acid, reference compound], for which, in data set [1], the “IC50, DPPH radical scavenging” value worked out at 10 ± 0.3 µg/mL (≈ 56.8 µM).

As for `O=C1C[C@@H](c2ccc(O)cc2)Oc2cc(O)cc(O)c21` [naringenin], in data set [2], the “IC50, inhibition of oxidation of DPPH” value is 16.0 µg/mL.

Take `COc1cc(C2Oc3c(OC)cc(C=CC=O)cc3C(O)C2O)ccc1O` (centres unmarked) [4′-hydroxy-8,3′-dimethoxy-6-acroleinylflavan-3,4-diol]: in data set [2], the “IC50, inhibition of oxidation of DPPH” value is 22.5 µg/mL.

Take `CC(CO)c1cc2c(c(O)c1O)C1=CC(=O)CC(C)(C)C1(C)C=C2` (centres unmarked) [11,12,16-trihydroxy-2-oxo-5-methyl-10-demethyl-abieta-1,[10] and 6,8,11,13-pentene]: the “IC50 towards DPPH assay” value in data set [2] (from P. serratifolia) is 20.4 ± 1.3 µg/mL (≈ 62.1 µM).

As for `CC1(C)CC[C@]2(C(=O)O)CC[C@]3(C)C(=CC[C@@H]4[C@@]5(C)CC[C@H](O)C(C)(C)[C@@H]5CC[C@]43C)[C@@H]2C1` [Compound 10, oleanolic acid], in the data set on MDA-MB-231 cells, the “cell migration inhibition in wound-healing assay” value was “suppressed”.
